The target of one data set is Dopamine receptor. The data set can be described thus: Compound was tested for its effect on dopamine saturation analysis. In kind it is protein assay.
The target of another data set is D(2) dopamine receptor (Rattus norvegicus, UniProt P61169). The experiment in a line: In vitro affinity for rat striatal Dopamine receptor D2 labeled with [3H]spiperone.
Data set [1] is filed under the species Rattus norvegicus. The data set can be described thus: Compound was tested for inhibition of conditioned avoidance response (CAR ). In kind it is functional. The method, boiled down: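 Rats trained to avoid an electric shock, test compound given orally, and block of the conditioned avoidance response scored. ED50 (mg/kg, po) with fiducial limits by the method of Berkson.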

The nature of data set [2]: Binding affinity against imipramine receptor was measured using radioligand ([3H]-imipramine) binding assay. Further details: species or system Rattus norvegicus.
The nature of data set [3]: Lethal dose after intraperitoneal administration in mouse. In kind it is toxicity, organism-based. The settings on record: in vivo, ip, read-out: ALD50.
Data set [4] has as its target T1, Adrenergic receptor alpha-1 (Rattus norvegicus, UniProt P15823+P23944+P43140).
T1 sequence (P15823 whole entry): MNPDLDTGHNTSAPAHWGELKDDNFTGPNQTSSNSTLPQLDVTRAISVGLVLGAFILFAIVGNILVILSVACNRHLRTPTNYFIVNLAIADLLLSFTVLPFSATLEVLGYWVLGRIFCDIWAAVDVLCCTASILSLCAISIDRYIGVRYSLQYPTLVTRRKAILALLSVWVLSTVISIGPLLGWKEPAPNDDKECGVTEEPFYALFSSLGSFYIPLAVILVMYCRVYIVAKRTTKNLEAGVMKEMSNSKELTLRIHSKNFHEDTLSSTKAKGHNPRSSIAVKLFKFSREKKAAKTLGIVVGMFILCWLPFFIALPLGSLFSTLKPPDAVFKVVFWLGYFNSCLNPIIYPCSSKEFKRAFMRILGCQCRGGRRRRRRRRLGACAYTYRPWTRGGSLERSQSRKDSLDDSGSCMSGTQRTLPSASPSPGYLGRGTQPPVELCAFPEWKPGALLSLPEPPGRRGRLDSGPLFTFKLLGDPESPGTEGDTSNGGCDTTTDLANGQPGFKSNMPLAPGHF
T1 sequence (P23944 whole entry): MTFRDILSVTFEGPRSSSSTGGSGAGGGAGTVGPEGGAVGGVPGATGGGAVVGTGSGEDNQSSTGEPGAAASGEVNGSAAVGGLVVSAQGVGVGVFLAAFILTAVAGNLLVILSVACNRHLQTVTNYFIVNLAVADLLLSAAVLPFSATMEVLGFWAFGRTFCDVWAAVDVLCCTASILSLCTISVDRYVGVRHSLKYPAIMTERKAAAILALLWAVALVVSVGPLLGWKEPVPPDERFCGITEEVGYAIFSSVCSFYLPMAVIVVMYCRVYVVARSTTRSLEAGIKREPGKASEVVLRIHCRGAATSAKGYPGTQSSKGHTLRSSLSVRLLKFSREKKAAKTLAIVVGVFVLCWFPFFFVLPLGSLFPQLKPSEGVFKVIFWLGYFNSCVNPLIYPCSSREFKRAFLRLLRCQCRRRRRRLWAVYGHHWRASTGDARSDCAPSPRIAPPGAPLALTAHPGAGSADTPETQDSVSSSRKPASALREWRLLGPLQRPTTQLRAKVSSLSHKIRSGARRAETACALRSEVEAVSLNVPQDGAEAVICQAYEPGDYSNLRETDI
T1 sequence (P43140 whole entry): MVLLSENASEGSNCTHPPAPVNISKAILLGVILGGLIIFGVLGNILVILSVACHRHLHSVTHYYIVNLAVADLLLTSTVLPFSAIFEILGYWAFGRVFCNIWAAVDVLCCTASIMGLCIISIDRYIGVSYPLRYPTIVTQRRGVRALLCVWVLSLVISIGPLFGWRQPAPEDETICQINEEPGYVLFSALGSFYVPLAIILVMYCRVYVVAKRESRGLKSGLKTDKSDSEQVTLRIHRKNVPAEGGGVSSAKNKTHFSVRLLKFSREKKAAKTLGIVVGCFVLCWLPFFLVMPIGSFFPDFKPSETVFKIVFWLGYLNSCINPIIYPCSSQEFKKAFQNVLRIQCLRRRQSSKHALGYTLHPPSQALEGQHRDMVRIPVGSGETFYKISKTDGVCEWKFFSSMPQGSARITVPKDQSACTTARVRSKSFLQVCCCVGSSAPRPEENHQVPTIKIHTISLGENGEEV

The species named for data set [5] is Rattus norvegicus. The data set can be described thus: Compound was tested for inhibition of ethanol potentiation in rat. The data set is classed as functional. An outline of the steps: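 Nonfasted male rats received test drug or vehicle (distilled H2O or 0.5% methocel). EtOH (10 mL of 20% solution/kg, ip) followed at 15, 30, 60 or 120 min post-drug; the vehicle group got it at 15 min. Rats were watched about 10–15 min for loss of righting reflex lasting 1 min. Dose response at peak time used 10/dose; ED50 by Berkson.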

The species named for data set [6] is Mus musculus. The data set can be described thus: Compound was tested for inhibition of spontaneous motor activity in mouse. In kind it is functional.
A short description of data set [7]: Lethal dose after administration in mouse. The data set is classed as toxicity, organism-based. The settings on record: in vivo, read-out: ALD50.
Data set [8] can be described thus: Binding affinity against Muscarinic acetylcholine receptor was measured using radioligand ([3H]QNB) binding assay.
For data set [9], the species on record is Mus musculus. The data set can be described thus: Compound was tested for inhibition of physostigmine lethality in mouse. In kind it is functional. The method, boiled down: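 Groups of 10 nonfasted male mice dosed orally with test compound (initial 100 mg/kg) or vehicle (distilled H2O or 0.5% methocel). At 30 min, physostigmine given ip at 1.25 mg/kg, and lethality followed for up to 1 h. Active compounds retested at lower doses, 10 mice/dose, for dose response. ED50 by Berkson's method.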

The nature of data set [10]: Binding affinity against glycine receptor was measured using radioligand ([3H]strychnine) binding assay.
Data set [11] concerns the target GABA-A receptor; anion channel. The data set can be described thus: Inhibition of [3H]muscimol binding to Gamma-aminobutyric acid (GABA-A) receptor. The data set is classed as protein-complex assay, Rattus norvegicus.

D(2) dopamine receptor, sequence (P61169 whole entry): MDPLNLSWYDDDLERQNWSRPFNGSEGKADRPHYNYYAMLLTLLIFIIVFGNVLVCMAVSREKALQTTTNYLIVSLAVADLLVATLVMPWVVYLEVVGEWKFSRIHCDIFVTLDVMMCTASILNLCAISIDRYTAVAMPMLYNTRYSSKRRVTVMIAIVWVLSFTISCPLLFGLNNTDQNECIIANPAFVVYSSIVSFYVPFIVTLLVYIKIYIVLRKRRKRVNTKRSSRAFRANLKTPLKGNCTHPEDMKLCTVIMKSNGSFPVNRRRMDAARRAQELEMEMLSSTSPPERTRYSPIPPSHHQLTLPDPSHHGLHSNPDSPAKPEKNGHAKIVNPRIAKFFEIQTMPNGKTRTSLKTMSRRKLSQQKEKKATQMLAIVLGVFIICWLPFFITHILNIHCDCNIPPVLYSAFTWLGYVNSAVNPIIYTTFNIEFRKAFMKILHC

As usually defined, the Kd is a measure of binding affinity in units of concentration. A higher Kd goes with lower affinity. What is called IC50 is the midpoint of a concentration-inhibition curve. As usually defined, the ED50 is the midpoint of the dose-response relation. Turning to `Cl.O=C1CC2(CCCC2)CC(=O)N1CCCCN1CCN(c2nsc3ccccc23)CC1` [TIOSPIRONE HYDROCHLORIDE], the Kd on Dopamine receptor came out at 0.3337 nM. The IC50 against D(2) dopamine receptor was 8 nM; in [2], greater than 1000 nM; in data set [4], 47 nM; in [8] it was greater than 1000 nM; in [10] it was greater than 1000 nM; in data set [11], greater than 1000 nM. Further, the ED50 in the data set filed under Rattus norvegicus [1] is 10.5 mg/kg; in the data set filed under Rattus norvegicus [5] it was 9.3 mg/kg; in the data set filed under Mus musculus [6], 17.3 mg/kg; in the data set filed under Mus musculus [9], 294 mg/kg. The LD50 in data set [3] came out at 1530 mg/kg; in data set [7] it was 1850 mg/kg.
